Experimental data taken from ChEMBL document CHEMBL4219255, “Targeting Transient Receptor Potential Vanilloid 1 (TRPV1) Channel Softly: The Discovery of Passerini Adducts as a Topical Treatment for Inflammatory Skin Disorders” (J Med Chem, 2018).
Active and inactive are the calls of the source. No cut-off for these calls is given here.

Legend:
[1] = target: T1, Liver carboxylesterase 1 (CE1) (Homo sapiens, UniProt P23141); assay: Drug metabolism assessed as recombinant human CE1-mediated compound hydrolysis by measuring compound half life at 50 uM up to 30 mins by LC-UV analysis; format: ADME
T1 sequence (P23141 whole entry): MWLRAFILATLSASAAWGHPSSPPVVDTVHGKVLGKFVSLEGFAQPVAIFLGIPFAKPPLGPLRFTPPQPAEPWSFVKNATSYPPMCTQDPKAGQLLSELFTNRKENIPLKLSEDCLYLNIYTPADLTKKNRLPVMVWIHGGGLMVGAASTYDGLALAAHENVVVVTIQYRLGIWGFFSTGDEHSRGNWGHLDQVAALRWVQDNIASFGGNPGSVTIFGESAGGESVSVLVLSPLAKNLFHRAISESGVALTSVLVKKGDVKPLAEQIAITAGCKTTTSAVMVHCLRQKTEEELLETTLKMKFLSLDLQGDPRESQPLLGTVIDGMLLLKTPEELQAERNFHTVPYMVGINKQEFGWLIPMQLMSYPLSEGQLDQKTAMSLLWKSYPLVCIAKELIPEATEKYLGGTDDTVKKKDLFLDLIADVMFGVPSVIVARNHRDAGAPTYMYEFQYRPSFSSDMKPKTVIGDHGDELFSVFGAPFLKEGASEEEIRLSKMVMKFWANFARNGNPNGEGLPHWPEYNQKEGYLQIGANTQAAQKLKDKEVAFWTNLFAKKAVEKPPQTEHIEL
In short: (§1)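 Recombinant human carboxylesterase isoforms 1 and 2 were each incubated with the test ester. Hydrolysis was followed by HPLC-UV, tracking the disappearance of the substrate over incubation time relative to the initial amount. Chromatograms were also checked for peaks of the expected hydrolysis metabolites.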

[2] = target: Transient receptor potential cation channel subfamily V member 1 (Rattus norvegicus) (UniProt O35433); assay: Inhibition of TRPV1 in Wistar rat neonatal dorsal root ganglia assessed as reduction in capsaicin-induced neuronal excitability by microelectrode array analysis
Mus musculus [3] = assay: Toxicity in C57BL/6 mouse assessed as change in body temperature at 10 mg/kg, iv after 120 mins; format: organism-based; details: in vivo, 2 h
Mus musculus [4] = assay: Antipruritic activity in C57BL/6 mouse histaminergic pruritus model assessed as reduction in licking behavior at 100 ug administered as intraplantar injection pretreated for 30 mins followed by histamine addition measured 10 to 20 mins post histamine instillation; format: functional, organism-based
Liver carboxylesterase 1 = target: T2, Liver carboxylesterase 1 (Homo sapiens, UniProt P23141); assay: Drug metabolism assessed as recombinant human CE1-mediated compound hydrolysis by measuring rate constant at 50 uM up to 30 mins by LC-UV analysis; format: ADME; details: 0.5 h; in short: as §1
T2 sequence (P23141 whole entry): T1 sequence (P23141 whole entry)

Mus musculus [5] = assay: Analgesic activity in CFA-induced thermal hyperalgesia C57BL/6 mouse model assessed as reduction in CFA-induced ipsilateral paw withdrawal latency at 3 mg/kg, iv treated at 24 hrs post CFA injection measured at 60 to 90 mins post dose; format: functional, organism-based
Mus musculus [6] = assay: Effect on thermal nociception of the contralateral paw in CFA-induced thermal hyperalgesia C57BL/6 mouse model at 1 to 10 mg/kg, iv treated at 24 hrs post CFA injection; format: ADME, organism-based; details: in vivo
[7] = Drug metabolism in human liver microsomes assessed as glucuronide metabolite formation at 50 uM in presence of UDPGA after 60 mins by LC-ESI-MS analysis; format: ADME, microsome; details: 1 h
[8] = Drug metabolism in human HaCaT cells assessed as residual substrate levels at 25 uM up to 240 mins by HPLC-UV analysis; format: ADME, cell-based; details: read-out: Stability
Mus musculus [9] = assay: (§2) Analgesic activity in CFA-induced thermal hyperalgesia C57BL/6 mouse model assessed as reduction in latency time required to elicit paw withdrawal in response to radiant heat applied to the plantar surface of a hind paw administered as intraplantar injection treated at 24 hrs post CFA injection measured every 30 mins up to 120 mins post dose; format: functional, organism-based
[10] = Drug metabolism in human liver cytosol assessed as sulfate conjugate formation at 50 uM in presence of UDPGA after 60 mins by LC-ESI-MS analysis; format: ADME, subcellular; details: 1 h
Mus musculus [11] = assay: Analgesic activity in CFA-induced thermal hyperalgesia C57BL/6 mouse model assessed as reduction in CFA-induced ipsilateral paw withdrawal latency at 10 mg/kg, iv treated at 24 hrs post CFA injection measured at 60 mins post dose; format: functional, organism-based
Mus musculus [12] = assay: Analgesic activity in CFA-induced thermal hyperalgesia C57BL/6 mouse model assessed as reduction in CFA-induced ipsilateral paw withdrawal administered intravenously treated for 24 hrs post CFA injection; format: functional, organism-based
Cocaine esterase = target: T3, Cocaine esterase (Homo sapiens, UniProt O00748); assay: Drug metabolism assessed as recombinant human CE2-mediated compound hydrolysis by measuring rate constant at 50 uM up to 30 mins by LC-UV analysis; format: ADME; details: 0.5 h; in short: as §1
T3 sequence (O00748 whole entry): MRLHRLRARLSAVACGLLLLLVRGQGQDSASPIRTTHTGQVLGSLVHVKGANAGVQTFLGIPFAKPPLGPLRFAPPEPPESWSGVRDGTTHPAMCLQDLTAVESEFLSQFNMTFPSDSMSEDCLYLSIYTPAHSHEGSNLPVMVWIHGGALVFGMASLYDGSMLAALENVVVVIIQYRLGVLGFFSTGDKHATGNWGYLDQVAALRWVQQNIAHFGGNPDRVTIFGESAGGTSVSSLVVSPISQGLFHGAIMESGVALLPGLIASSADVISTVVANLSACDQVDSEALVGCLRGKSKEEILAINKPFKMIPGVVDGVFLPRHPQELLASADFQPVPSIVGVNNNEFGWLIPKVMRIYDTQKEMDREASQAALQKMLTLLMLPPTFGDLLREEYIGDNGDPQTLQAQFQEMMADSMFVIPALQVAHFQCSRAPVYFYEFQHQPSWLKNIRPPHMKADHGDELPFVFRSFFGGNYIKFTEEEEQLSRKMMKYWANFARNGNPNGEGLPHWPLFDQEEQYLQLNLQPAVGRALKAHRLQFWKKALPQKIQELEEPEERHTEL

Mus musculus [13] = assay: Antipruritic activity in C57BL/6 mouse non-histaminergic pruritus model assessed as reduction in chloroquine-induced licking behavior at 100 ug administered as intraplantar injection pretreated for 30 mins followed by chloroquine addition measured 10 to 20 mins post chloroquine instillation; format: functional, organism-based
[14] = Drug metabolism in human liver S9 fraction assessed as residual substrate levels at 50 uM up to 60 mins by HPLC-UV analysis; format: ADME, subcellular; details: read-out: Stability
Mus musculus [15] = assay: Effect on thermal nociception of the contralateral paw in CFA-induced thermal hyperalgesia C57BL/6 mouse model at 10 to 100 ug administered as intraplantar injection treated at 24 hrs post CFA injection measure up to 120 mins; format: ADME, organism-based; details: in vivo, other
Mus musculus [16] = assay: as §2, with “hind paw at 10 to 100 ug administered as” for “hind paw administered as”, “injection measured at 60 mins post” for “injection measured every 30 mins up to 120 mins post”; format: functional, organism-based
[17] = target: Transient receptor potential cation channel subfamily V member 1 (Rattus norvegicus) (UniProt O35433); assay: Modulatory activity against TRPV1 in Wistar rat neonatal dorsal root ganglia assessed as reduction in capsaicin-evoked action potential by measuring mean spike frequency ratio (P2/P1) at 10 uM by microelectrode array analysis (reference value: 0.87 +/- 0.04)
In short: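 Capsaicin-evoked action potential firing recorded with test agent at 10 µM. Response expressed as the P2/P1 mean spike frequency ratio.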

Mus musculus [18] = assay: as §2, with “hind paw at 10 to 100 ug administered as” for “hind paw administered as”, “injection measured at 90 mins post” for “injection measured every 30 mins up to 120 mins post”; format: functional, organism-based

Chain of Transient receptor potential cation channel subfamily V member 1 (Rattus norvegicus) (O35433 whole entry): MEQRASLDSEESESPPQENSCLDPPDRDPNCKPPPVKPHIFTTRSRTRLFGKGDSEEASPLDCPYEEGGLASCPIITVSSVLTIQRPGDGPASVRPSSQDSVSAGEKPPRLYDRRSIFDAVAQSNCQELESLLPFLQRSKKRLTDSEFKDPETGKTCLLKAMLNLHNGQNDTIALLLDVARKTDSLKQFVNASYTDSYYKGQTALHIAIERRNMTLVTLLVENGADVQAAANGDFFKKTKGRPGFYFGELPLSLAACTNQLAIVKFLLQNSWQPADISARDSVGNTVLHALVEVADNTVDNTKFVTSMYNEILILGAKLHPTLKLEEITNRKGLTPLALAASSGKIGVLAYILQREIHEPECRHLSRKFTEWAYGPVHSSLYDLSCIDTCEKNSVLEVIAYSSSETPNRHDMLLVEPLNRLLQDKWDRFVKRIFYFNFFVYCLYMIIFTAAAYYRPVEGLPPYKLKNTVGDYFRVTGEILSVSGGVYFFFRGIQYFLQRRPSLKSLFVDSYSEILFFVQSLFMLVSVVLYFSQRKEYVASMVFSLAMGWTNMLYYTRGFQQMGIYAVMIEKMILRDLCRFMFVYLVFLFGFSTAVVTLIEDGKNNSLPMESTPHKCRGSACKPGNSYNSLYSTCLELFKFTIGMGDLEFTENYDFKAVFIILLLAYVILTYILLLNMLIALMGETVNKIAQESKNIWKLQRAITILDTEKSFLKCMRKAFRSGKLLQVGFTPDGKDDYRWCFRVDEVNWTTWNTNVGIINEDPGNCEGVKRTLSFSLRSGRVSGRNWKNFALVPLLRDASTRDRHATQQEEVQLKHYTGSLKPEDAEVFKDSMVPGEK

In the case of `CCCCCCCCCCCC(=O)OCC(=O)NCc1cc(OC)c(O)cc1I`, the half-life at 50 µM [1] is reported as 27.2 min, the inhibition [2] is reported as “Dose-dependent effect” and the Activity (Mus musculus [3]) is reported as “Non-Toxic”. The Activity (Mus musculus [4]) was “Active”, the K (Liver carboxylesterase 1) was 0.0255 min⁻¹ and the Activity (Mus musculus [5]) was “Active”. The Activity (Mus musculus [6]) was “Non-Toxic”, the Drug metabolism [7] was “Metabolite_Notdetected” and the remaining at 4 h, 25 µM [8] was 98.6%. For the same molecule, the Activity (Mus musculus [9]) was “Dose-dependent effect”, the Drug metabolism [10] was “Metabolite_Notdetected” and the Activity (Mus musculus [11]) was “Active”. For the same molecule, the Activity (Mus musculus [12]) was “Dose-dependent effect”, the K (Cocaine esterase) was 0.0555 min⁻¹ and the Activity (Mus musculus [13]) was “Active”. For the same molecule, the remaining at 1 h, 50 µM [14] was 0%, the Activity (Mus musculus [15]) was “Non-Toxic” and the Activity (Mus musculus [16]) was “Active”. For the same molecule, the Ratio [17] was 0.53 and the Activity (Mus musculus [18]) was “Active”.
